From PMC11622326 (Diabetes, obesity & metabolism, 2024)

Columns and labels:
[1] = Acute intravenous dosing plasma PK in mice; assay type: in vivo, mouse; details: IV 5 mg/kg
How it was run: (§1)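 Male C57BL/6 mice (~8 weeks) fasted ~12 h before dosing; food returned 4 h post-dose. Single dose at 5 mg/kg IV (n=3) or 30 mg/kg PO (n=3). Saphenous cross-sampling at 0.0833 h (IV only), 0.25, 0.5, 1, 2, 4, 8, 12 h (PO only) and 24 h. K2EDTA plasma stored at −70°C, then LC-MS/MS. Mean ± SD.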

[2] = tested on: 1-MNA; experiment: Terminal liver 1-MNA level in DIO mice; assay type: in vivo, mouse; details: high-dose 32 mg/kg/day SC, ~1–2 h post-dosing on Day 30
How it was run: (§2)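 On day 30, obese HFD mice were dosed (saline, 10 or 32 mg/kg/day SC) 1 h before euthanasia, fasted 4 h, and killed by CO2. Left liver lobe cut into ~30 mg sections, flash-frozen, and assayed by LC-MS/MS for test compound and 1-MNA. Quantitation limit 1 ng/mL.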

[3] = Mouse plasma protein binding; assay type: in vitro ADME
[4] = tested on: DIO mice; experiment: Terminal liver weight, histopathology, F4/80 and liver triglycerides in DIO mice; assay type: in vivo, mouse
How it was run: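 Terminal day-30 livers from obese HFD mice treated daily SC (saline, 10 or 32 mg/kg/day; dosed 1 h pre-sacrifice, 4 h fast). Whole liver weighed. Left-lobe sections flash-frozen for triglyceride assay or formalin-fixed, paraffin-embedded for H&E and F4/80 IHC. Outputs: steatosis, inflammation, ballooning and NAS scores; hepatocyte count; cross-sectional area; F4/80-stained area by image analysis.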

[5] = biological target: T1, monoamine oxidase-A (MAO-A) (Homo sapiens, UniProt P21397); experiment: Cerep panel: MAO-A inhibition; assay type: biochemical; details: 10 μM
T1 sequence (P21397 1-527): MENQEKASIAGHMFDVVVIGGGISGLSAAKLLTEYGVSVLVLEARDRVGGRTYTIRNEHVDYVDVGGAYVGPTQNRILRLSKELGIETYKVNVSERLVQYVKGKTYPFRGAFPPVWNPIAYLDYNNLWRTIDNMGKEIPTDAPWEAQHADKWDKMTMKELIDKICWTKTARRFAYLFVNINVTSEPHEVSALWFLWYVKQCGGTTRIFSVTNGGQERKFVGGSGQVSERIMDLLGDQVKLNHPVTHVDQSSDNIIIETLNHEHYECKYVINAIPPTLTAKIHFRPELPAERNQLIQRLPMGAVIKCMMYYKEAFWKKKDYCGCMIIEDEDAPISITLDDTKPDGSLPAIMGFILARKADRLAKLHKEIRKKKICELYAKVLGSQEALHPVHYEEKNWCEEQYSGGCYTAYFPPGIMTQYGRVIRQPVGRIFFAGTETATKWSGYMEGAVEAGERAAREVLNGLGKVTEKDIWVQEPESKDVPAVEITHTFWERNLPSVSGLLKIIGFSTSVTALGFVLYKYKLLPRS

[6] = biological target: T2, mouse NNMT (Mus musculus, UniProt O55239); experiment: In vitro biochemical assay against mouse NNMT enzyme
T2 sequence (O55239 1-264): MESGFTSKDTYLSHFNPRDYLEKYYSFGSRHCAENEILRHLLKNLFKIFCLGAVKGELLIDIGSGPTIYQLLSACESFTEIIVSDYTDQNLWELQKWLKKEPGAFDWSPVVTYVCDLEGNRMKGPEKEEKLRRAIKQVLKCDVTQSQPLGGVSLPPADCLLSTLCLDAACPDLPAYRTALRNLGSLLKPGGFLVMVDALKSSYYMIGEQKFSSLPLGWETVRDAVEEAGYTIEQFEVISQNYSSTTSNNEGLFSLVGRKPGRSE

[7] = Terminal liver 5A1MQ concentration in DIO mice; assay type: in vivo, mouse; details: high-dose 32 mg/kg/day SC, ~1–2 h post-dosing on Day 30
How it was run: as §2

[8] = tested on: Cerep panel of major receptors, enzymes, and uptake transporter proteins; experiment: Cerep off-target panel; details: 10 μM
[9] = Acute oral dosing plasma PK in mice; assay type: in vivo, mouse
How it was run: as §1

[10] = Acute and repeat SC dosing plasma PK in mice; assay type: in vivo, mouse; details: for Cmax: plasma
How it was run: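 Male C57BL/6 mice (18–20 weeks), non-fasted, on certified chow, group-housed. Acute arm (n=6): single 25 mg/kg SC. Repeat arm (n=12): 25 mg/kg SC once daily for 5 days. Plasma stored at −70°C and assayed by LC-MS/MS. Mean ± SD.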

[11] = Solubility in aqueous and simulated gastric fluids; assay type: physicochemical
[12] = tested on: DIO mice; experiment: Oral glucose tolerance test; assay type: in vivo, mouse; details: Day 21, high-dose 32 mg/kg/day SC vs control and low-dose
How it was run: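 Performed on day 21 in obese HFD mice dosed daily SC (saline, 10 or 32 mg/kg/day). After fed-state bleed, mice fasted 4 h, receiving their treatment at 3 h of fasting. One hour post-dose, 2 g/kg oral glucose bolus. Blood glucose at 0, 15, 30, 60 and 120 min; plasma insulin at 0 and 15 min.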

[13] = Tissue distribution of 5A1MQ after repeat SC dosing in mice; assay type: in vivo, mouse
How it was run: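 Male C57BL/6 mice (18–20 weeks) given 25 mg/kg SC once daily for 5 days. On day 5, subsets (n=3/timepoint) bled by cardiac puncture at 1, 4 and 8 h post-dose. Epididymal white fat, liver and quadriceps collected terminally and stored at −70°C. Plasma and tissue levels measured by LC-MS/MS; tissue-to-plasma ratios derived.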

[14] = Metabolic stability in cryopreserved mouse hepatocytes; assay type: in vitro ADME
[15] = tested on: DIO mice; experiment: Terminal serum chemistry and complete blood count in DIO mice; assay type: in vivo, mouse
How it was run: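 Day-30 cardiac-puncture blood (~700 μL) from obese HFD mice given saline, 10 or 32 mg/kg/day SC daily. Mice were dosed 1 h before CO2 euthanasia after a 4 h fast. 300 μL used for complete blood count; 150 μL for serum chemistry (TG, ALT, AST, ketones, CK, LDH, lipids). Some endpoints analysed by Kruskal-Wallis test.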

[16] = tested on: DIO mice; experiment: Efficacy of 5A1MQ in DIO mice: body weight, whole-body composition, food intake; assay type: in vivo, mouse; details: for absolute fat mass gain: by study termination, control 4.7 g
How it was run: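 Male C57BL/6 mice (~18 weeks) kept on HFD for ≥12 weeks, singly housed, stabilised at ~40–50 g. After handling and 3 days of sham saline SC injections, randomised by baseline body composition (n=8/group). Saline, 10 or 32 mg/kg/day SC once daily at 4–5 PM for 30 days. Weight and food intake measured twice weekly; EchoMRI on days −1, 8, 15, 23, 29. Two-way repeated-measures ANOVA with FDR correction; ANCOVA with body weight covariate; mean ± SEM.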

[17] = tested on: DIO mice; experiment: Non-fasted; assay type: in vivo, mouse
How it was run: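 HFD-fed obese male C57BL/6 mice (n=8/group) received saline, 10 or 32 mg/kg/day SC once daily. Tail blood was taken noon–1 PM without fasting on days −7, 0, 7, 14, 21 and 28. Glucose read by test strip; plasma insulin by ELISA. Change expressed from Day 0 baseline.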

[18] = SC 25 mg/kg once-daily for 5 days
[19] = SC 25 mg/kg single (acute) dose
[20] = SC 25 mg/kg once-daily x5, 1 h post-dose
[21] = SC 25 mg/kg once-daily x5, 8 h post-dose
[22] = statistically significant only at the low dose (p<0.05 vs control)

Question: For C[n+]1cccc2c(N)cccc21 [5A1MQ, 5-amino-1-methylquinolium], which plasma clearance [1] is on record?
Answer: 101 mL/min/kg

Question: What about the terminal half-life [1] of the same compound?
Answer: 6.3 h

Question: What about the “steady-state volume of distribution” value ([1]; estimated) of the same compound?
Answer: 39 L/kg

Question: And the “AUC0-∞” value ([1]; plasma)?
Answer: 825 ng·h/mL

Question: And the Cmax ([1]; plasma)?
Answer: 2,009 ng/mL

Question: What about the “mean reduction in 1-MNA level in the liver relative to controls” value [2] of the same compound?
Answer: 39%

Question: And the “mouse plasma protein binding (Fb)” value [3]?
Answer: 7%

Question: What about the hepatocyte cell count ([4]; 10 and 32 mg/kg/day SC, p<0.0001) of the same compound?
Answer: significant main effects of treatment

Question: What about the “NAFLD activity score (NAS)” value ([4]; 10 and 32 mg/kg/day SC, p<0.0001 high dose vs control) of the same compound?
Answer: dose-dependent improvement

Question: And the whole-liver cross-sectional area ([4]; 10 and 32 mg/kg/day SC, p=0.0015)?
Answer: significant main effects of treatment

Question: And the “liver TG levels” value ([4]; 10 and 32 mg/kg/day SC, p=0.0169)?
Answer: significantly reduced

Question: What about the “liver F4/80 signal (macrophage marker)” value ([4]; high-dose 32 mg/kg/day SC vs control, p<0.05) of the same compound?
Answer: significantly lowered

Question: What about the terminal liver weight ([4]; high-dose 32 mg/kg/day SC, control average 2.1 g) of the same compound?
Answer: 1.4 g

Question: What about the “reduction in microvesicular steatosis compared to controls” value ([4]; high-dose 32 mg/kg/day SC, p<0.01) of the same compound?
Answer: 73%

Question: And the liver lobular inflammation ([4]; p<0.01 high dose vs control)?
Answer: significantly reduced

Question: And the hepatocellular ballooning ([4]; p<0.05 high dose vs control)?
Answer: significantly reduced

Question: What about the “inhibition of monoamine oxidase-A (MAO-A)” value [5] of the same compound?
Answer: 67.4%

Question: And the “mouse NNMT IC50” value [6]?
Answer: 0.078 µg/mL

Question: And the “liver concentration of 5A1MQ” value [7]?
Answer: 28.5 ng/g

Question: What about the “activity against Cerep panel targets (all except MAO-A)” value [8] of the same compound?
Answer: no significant activity

Question: And the Tmax ([9]; PO 30 mg/kg)?
Answer: 4 h

Question: And the estimated terminal half-life ([9]; PO 30 mg/kg)?
Answer: 14.8 h

Question: And the oral bioavailability ([9]; PO 30 mg/kg vs IV 5 mg/kg)?
Answer: 3.5%

Question: And the “AUC0-∞” value ([9]; PO 30 mg/kg, plasma)?
Answer: 224 ng·h/mL

Question: What about the Cmax ([9]; PO 30 mg/kg, plasma) of the same compound?
Answer: 14.5 ng/mL

Question: And the “Plasma AUC0-∞” value [10, 18]?
Answer: 4,687 ng*h/mL

Question: What about the Tmax [10, 18] of the same compound?
Answer: ~ 15 minutes

Question: And the “estimated terminal half-life (T1/2)” value [10, 18]?
Answer: 12.8 h

Question: And the Cmax [10, 18]?
Answer: 5,130 ng/mL

Question: And the “Plasma AUC0-∞” value [10, 19]?
Answer: 7,031 ng*h/mL

Question: And the “estimated terminal half-life (T1/2)” value [10, 19]?
Answer: 13.3 h

Question: What about the Tmax ([10]; SC 25 mg/kg single dose) of the same compound?
Answer: ~ 15 minutes

Question: What about the Cmax ([10]; SC 25 mg/kg single dose) of the same compound?
Answer: 7,010 ng/mL

Question: What about the solubility ([11]; phosphate buffered saline) of the same compound?
Answer: > 100 mg/mL

Question: What about the solubility ([11]; simulated gastric fluids) of the same compound?
Answer: > 10 mg/mL

Question: And the “OGTT circulating glucose levels at 15- and 30-min post-bolus glucose” value [12]?
Answer: significantly decreased

Question: What about the “OGTT plasma insulin at 15 min post-glucose loading” value ([12]; p<0.0001) of the same compound?
Answer: suppressed

Question: And the EWAT-to-plasma ratio [13, 20]?
Answer: 1.4

Question: And the liver-to-plasma ratio [13, 20]?
Answer: 0.09

Question: What about the “mean total exposure level in liver” value [13, 20] of the same compound?
Answer: 83 ng/ng

Question: What about the muscle-to-plasma ratio [13, 20] of the same compound?
Answer: 2.2

Question: What about the EWAT-to-plasma ratio [13, 21] of the same compound?
Answer: 31.1

Question: And the liver-to-plasma ratio [13, 21]?
Answer: 1.4

Question: What about the muscle-to-plasma ratio [13, 21] of the same compound?
Answer: 17.0

Question: What about the clearance [14] of the same compound?
Answer: 57.9 mL/min/kg

Question: And the “half-life (T1/2)” value [14]?
Answer: < 7 min

Question: What about the “decrease in monocytes vs control” value ([15]; high-dose 32 mg/kg/day SC, p<0.001) of the same compound?
Answer: 50%

Question: What about the “decrease in lymphocytes vs control” value ([15]; high-dose 32 mg/kg/day SC, p<0.05) of the same compound?
Answer: 31%

Question: And the “serum ketone body levels” value ([15]; p<0.0001 high dose vs control)?
Answer: dose-dependently decreased

Question: What about the “serum ALT” value ([15]; p<0.001 high-dose vs control) of the same compound?
Answer: dose-related decreases

Question: What about the “serum TG levels” value ([15]; p<0.01 high-dose vs control) of the same compound?
Answer: significantly lower

Question: And the “serum AST” value ([15]; p<0.01 low-dose vs control)?
Answer: dose-related decreases

Question: And the “total white blood cell count” value ([15]; p<0.05 high-dose vs control)?
Answer: significantly reduced

Question: And the “serum CK” value [15, 22]?
Answer: significantly lowered

Question: And the “serum LDH” value [15, 22]?
Answer: significantly lowered

Question: What about the longitudinal lean mass ([16]; 10 and 32 mg/kg/day SC) of the same compound?
Answer: no significant main treatment effect

Question: And the food intake ([16]; 10 and 32 mg/kg/day SC, treatment effect)?
Answer: no main effect

Question: And the “absolute fat mass gain” value ([16]; high-dose 32 mg/kg/day SC)?
Answer: 1.3 g

Question: And the “absolute fat mass gain” value ([16]; low-dose 10 mg/kg/day SC)?
Answer: 4.7 g

Question: What about the “weekly fed-state blood glucose” value ([17]; 10 and 32 mg/kg/day SC) of the same compound?
Answer: did not alter

Question: What about the “fed-state plasma insulin decrease from baseline (Day 0) to Day 28” value ([17]; high-dose 32 mg/kg/day SC, control increased by 112%) of the same compound?
Answer: 9%

Question: What about the “fed-state plasma insulin increase from baseline (Day 0) to Day 28” value ([17]; low-dose 10 mg/kg/day SC, control increased by 112%) of the same compound?
Answer: 46%
